Tests used:
Hepatitis C virus [1] = assay: Antiviral activity against Hepatitis C virus genotype 1a infected in human HuH7 cells assessed as inhibition of subgenomic replicon RNA replication after 72 hrs by luciferase reporter assay; format: functional, cell-based, Hepacivirus hominis; conditions: subtype 1a, Huh-7, 72 h
Hepatitis C virus [2] = assay: Antiviral activity against Hepatitis C virus genotype 1b infected in human HuH7 cells assessed as inhibition of subgenomic replicon RNA replication after 72 hrs by luciferase reporter assay; format: functional, cell-based, Hepacivirus hominis; conditions: Huh-7, 72 h
[3] = Cytotoxicity against human HuH7 cells by MTT assay; format: cell-based, Huh-7
In short: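 Huh-7-derived HCV replicon cell lines were used, with MTT as the vital dye read-out.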

Hepatitis C virus [4] = assay: Antiviral activity against Hepatitis C virus genotype 2a infected in human HuH7 cells assessed as inhibition of subgenomic replicon RNA replication after 72 hrs by luciferase reporter assay; format: functional, cell-based, Hepacivirus hominis; conditions: Huh-7, 72 h
Hepatitis C virus [5] = assay: Antiviral activity against Hepatitis C virus genotype 2b infected in human HuH7 cells assessed as inhibition of subgenomic replicon RNA replication after 72 hrs by luciferase reporter assay; format: functional, cell-based, Hepacivirus hominis; conditions: Huh-7, 72 h
Hepatitis C virus [6] = assay: Antiviral activity against Hepatitis C virus genotype 3a infected in human HuH7 cells assessed as inhibition of subgenomic replicon RNA replication after 72 hrs by luciferase reporter assay; format: functional, cell-based, Hepacivirus hominis; conditions: Huh-7, 72 h
Hepatitis C virus [7] = assay: Antiviral activity against Hepatitis C virus genotype 4a infected in human HuH7 cells assessed as inhibition of subgenomic replicon RNA replication after 72 hrs by luciferase reporter assay; format: functional, cell-based, Hepacivirus hominis; conditions: Huh-7, 72 h
Hepatitis C virus [8] = assay: Antiviral activity against Hepatitis C virus genotype 5a infected in human HuH7 cells assessed as inhibition of subgenomic replicon RNA replication after 72 hrs by luciferase reporter assay; format: functional, cell-based, Hepacivirus hominis; conditions: Huh-7, 72 h
Hepatitis C virus [9] = assay: Antiviral activity against Hepatitis C virus genotype 6a infected in human HuH7 cells assessed as inhibition of subgenomic replicon RNA replication after 72 hrs by luciferase reporter assay; format: functional, cell-based, Hepacivirus hominis; conditions: Huh-7, 72 h
[10] = Drug anabolism in dog hepatocytes assessed as compound level at 10 uM after 24 hrs measured per million cells by mass spectrometer analysis; format: ADME, cell-based, Canis lupus familiaris, Hepatocyte
[11] = Inhibition of N-terminal His6-tagged Hepatitis C virus genotype 1b isolate Con1 NS5B RNA-dependent RNA polymerase activity by plate reader analysis
[12] = Inhibition of C-terminal His6-tagged and C-terminal 21 amino acids truncated Hepatitis C virus genotype 1a H77 NS5B RNA-dependent RNA polymerase activity using polyU or polyC RNA as template by microbeta plate reader analysis; design: species or system Hepatitis C virus (isolate H77)
[13] = Inhibition of C-terminal His6-tagged and C-terminal 21 amino acids truncated Hepatitis C virus genotype 2a JFH-1 NS5B RNA-dependent RNA polymerase activity using polyU or polyC RNA as template by microbeta plate reader analysis; design: species or system Hepatitis C virus JFH-1
[14] = Inhibition of C-terminal His6-tagged and C-terminal 21 amino acids truncated Hepatitis C virus genotype 3a VRL-69 NS5B RNA-dependent RNA polymerase activity using polyU or polyC RNA as template by microbeta plate reader analysis; design: species or system Hepatitis C virus subtype 3a
[15] = Drug anabolism in human HuH7 cells assessed as compound level at 10 uM after 24 hrs measured per million cells by mass spectrometer analysis; format: ADME, cell-based; conditions: huh-7, 24 h
[16] = Inhibition of C-terminal His6-tagged and C-terminal 21 amino acids truncated Hepatitis C virus genotype 5a SA13 NS5B RNA-dependent RNA polymerase activity using polyU or polyC RNA as template by microbeta plate reader analysis
[17] = Inhibition of C-terminal His6-tagged and C-terminal 21 amino acids truncated Hepatitis C virus genotype 7a QC69 NS5B RNA-dependent RNA polymerase activity using polyU or polyC RNA as template by microbeta plate reader analysis; design: species or system Hepacivirus hominis
[18] = Drug anabolism in human HuH7 cells assessed as triphosphate level at 10 uM after 24 hrs measured per million cells by mass spectrometer analysis; format: ADME, cell-based; conditions: huh-7, 24 h
[19] = Drug anabolism in human HuH7 cells assessed as diphosphate level at 10 uM after 24 hrs measured per million cells by mass spectrometer analysis; format: ADME, cell-based; conditions: huh-7, 24 h
[20] = Drug anabolism in human HuH7 cells assessed as monophosphate level at 10 uM after 24 hrs measured per million cells by mass spectrometer analysis; format: ADME, cell-based; conditions: huh-7, 24 h
Hepatocyte [21] = assay: Drug anabolism in human hepatocytes assessed as triphosphate level at 10 uM after 24 hrs measured per million cells by mass spectrometer analysis; format: ADME, cell-based
Hepatocyte [22] = assay: Drug anabolism in human hepatocytes assessed as diphosphate level at 10 uM after 24 hrs measured per million cells by mass spectrometer analysis; format: ADME, cell-based
Hepatocyte [23] = assay: Drug anabolism in human hepatocytes assessed as monophosphate level at 10 uM after 24 hrs measured per million cells by mass spectrometer analysis; format: ADME, cell-based
Hepatocyte [24] = assay: Drug anabolism in rat hepatocytes assessed as triphosphate level at 10 uM after 24 hrs measured per million cells by mass spectrometer analysis; format: ADME, cell-based
Hepatocyte [25] = assay: Drug anabolism in rat hepatocytes assessed as diphosphate level at 10 uM after 24 hrs measured per million cells by mass spectrometer analysis; format: ADME, cell-based
Hepatocyte [26] = assay: Drug anabolism in rat hepatocytes assessed as monophosphate level at 10 uM after 24 hrs measured per million cells by mass spectrometer analysis; format: ADME, cell-based
[27] = Drug anabolism in dog hepatocytes assessed as triphosphate level at 10 uM after 24 hrs measured per million cells by mass spectrometer analysis; format: ADME, cell-based, Canis lupus familiaris, Hepatocyte
[28] = Drug anabolism in dog hepatocytes assessed as diphosphate level at 10 uM after 24 hrs measured per million cells by mass spectrometer analysis; format: ADME, cell-based, Canis lupus familiaris, Hepatocyte
[29] = Drug anabolism in dog hepatocytes assessed as monophosphate level at 10 uM after 24 hrs measured per million cells by mass spectrometer analysis; format: ADME, cell-based, Canis lupus familiaris, Hepatocyte
[30] = Total clearance in Sprague-Dawley rat at 2 mg/kg, iv and 5 mg/kg, po by WinNonlin non-compartmental analysis; format: ADME, organism-based; conditions: in vivo
In short: (§1)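 PK study animals were male Sprague–Dawley rats.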

[31] = Volume of distribution at steady state in Sprague-Dawley rat at 2 mg/kg, iv and 5 mg/kg, po by WinNonlin non-compartmental analysis; format: ADME, organism-based; conditions: in vivo, read-out: Vdss
In short: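 Pharmacokinetics were determined in male Sprague–Dawley rats.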

[32] = Cmax in Sprague-Dawley rat at 5 mg/kg, po by WinNonlin non-compartmental analysis; format: ADME, organism-based; design: dose 5 mg/kg, route oral; conditions: in vivo; in short: as §1
[33] = Total clearance in Beagle dog at 2 mg/kg, iv and 5 mg/kg, po by WinNonlin non-compartmental analysis; format: ADME, organism-based, Canis lupus familiaris; conditions: in vivo
[34] = Volume of distribution at steady state in Beagle dog at 2 mg/kg, iv and 5 mg/kg, po by WinNonlin non-compartmental analysis; format: ADME, organism-based, Canis lupus familiaris; conditions: in vivo, read-out: Vdss
[35] = Cmax in Beagle dog at 5 mg/kg, po by WinNonlin non-compartmental analysis; format: ADME, organism-based, Canis lupus familiaris; design: dose 5 mg/kg, route oral; conditions: in vivo
[36] = Total clearance in cynomolgus monkey at 2 mg/kg, iv and 5 mg/kg, po by WinNonlin non-compartmental analysis; format: ADME, organism-based, Macaca fascicularis; conditions: in vivo
[37] = Volume of distribution at steady state in cynomolgus monkey at 2 mg/kg, iv and 5 mg/kg, po by WinNonlin non-compartmental analysis; format: ADME, organism-based, Macaca fascicularis; conditions: in vivo, read-out: Vdss
[38] = Cmax in cynomolgus monkey at 5 mg/kg, po by WinNonlin non-compartmental analysis; format: ADME, organism-based, Macaca fascicularis; design: dose 5 mg/kg, route oral; conditions: in vivo
[39] = Mitochondrial toxicity in human HepG2 cells assessed as increase in lactate production up to 10 uM measured for 14 days; format: cell-based, Mitochondria; conditions: hepg2, 336 h
[40] = Mitochondrial toxicity in human HepG2 cells assessed as decrease in mitochondrial DNA content up to 10 uM measured for 14 days; format: cell-based, Mitochondria; conditions: hepg2, 336 h
[41] = Cytotoxicity in rat liver epithelial cells; format: cell-based, Epithelial cell
[42] = Cytotoxicity in rat kidney fibroblasts; design: species or system Fibroblast
[43] = Cytotoxicity in rat heart myoblasts; design: species or system Myoblast
[44] = Inhibition of erythroid progenitor proliferation in human bone marrow cells up to 100 uM; format: cell-based; conditions: bone marrow cell
[45] = Inhibition of myeloid progenitor proliferation in human bone marrow cells up to 100 uM; format: cell-based; conditions: bone marrow cell
Salmonella typhimurium = assay: Genotoxicity in Salmonella typhimurium by Ames test; format: toxicity, organism-based; conditions: salmonella enterica subsp. enterica serovar typhimurium
Rattus norvegicus = assay: Toxicity in rat assessed as animal death up to 400 mg/kg, po administered as single dose; format: organism-based; design: dose 400 mg/kg, route oral; conditions: in vivo
Hepatocyte [46] = assay: Drug anabolism in human hepatocytes assessed as compound level at 10 uM after 24 hrs measured per million cells by mass spectrometer analysis; format: ADME, cell-based
Hepatocyte [47] = assay: Drug anabolism in rat hepatocytes assessed as compound level at 10 uM after 24 hrs measured per million cells by mass spectrometer analysis; format: ADME, cell-based

## C[C@@]1(O)[C@H](O)[C@@H](CO)O[C@H]1c1ccc2c(N)ncnn12
Hepatitis C virus [1]
  EC50: 760 nM
Hepatitis C virus [2]
  EC50: 1600 nM
[3]
  CC50: > 100000 nM
Hepatitis C virus [4]
  EC50: 630 nM
Hepatitis C virus [5]
  EC50: 410 nM
Hepatitis C virus [6]
  EC50: 420 nM
Hepatitis C virus [7]
  EC50: 880 nM
Hepatitis C virus [8]
  EC50: 820 nM
Hepatitis C virus [9]
  EC50: 1000 nM
[10]
  Drug metabolism: 29.7 pmol
[11]
  IC50: 370 nM
[12]
  IC50: 570 nM
[13]
  IC50: 390 nM
[14]
  IC50: 500 nM
[15]
  Drug metabolism: 31.8 pmol
[16]
  IC50: 480 nM
[17]
  IC50: 810 nM
[18]
  Drug metabolism: 9.33 pmol
[19]
  Drug metabolism: 0.53 pmol
[20]
  Drug metabolism: 3.36 pmol
Hepatocyte [21]
  Drug metabolism: 487 pmol
Hepatocyte [22]
  Drug metabolism: 40.5 pmol
Hepatocyte [23]
  Drug metabolism: 27.6 pmol
Hepatocyte [24]
  Drug metabolism: 49.9 pmol
Hepatocyte [25]
  Drug metabolism: 9.7 pmol
Hepatocyte [26]
  Drug metabolism: 7.3 pmol
[27]
  Drug metabolism: 51.2 pmol
[28]
  Drug metabolism: 8.3 pmol
[29]
  Drug metabolism: 7 pmol
[30]
  clearance: 18.8 mL/min/kg
[31]
  Vd: 4.19 L/kg
[32]
  Cmax: 2380 nM
[33]
  clearance: 11.4 mL/min/kg
[34]
  Vd: 5.22 L/kg
[35]
  Cmax: 8360 nM
[36]
  clearance: 20.5 mL/min/kg
[37]
  Vd: 2.43 L/kg
[38]
  Cmax: 820 nM
[39]
  Activity: Non-toxic
[40]
  Activity: Non-toxic
[41]
  CC50: 190000 nM
[42]
  CC50: > 250000 nM
[43]
  CC50: > 250000 nM
[44]
  Activity: Non-toxic
[45]
  Activity: Non-toxic
Salmonella typhimurium
  Activity: Non-toxic
Rattus norvegicus
  Activity: Toxic
Hepatocyte [46]
  Drug metabolism: 46.2 pmol
Hepatocyte [47]
  Drug metabolism: 16.9 pmol
